Source: ChEMBL document CHEMBL1143614, “Structure-activity relationships of the unique and potent agouti-related protein (AGRP)-melanocortin chimeric Tyr-c[beta-Asp-His-DPhe-Arg-Trp-Asn-Ala-Phe-Dpr]-Tyr-NH2 peptide template” (J Med Chem, 2005)

What was measured:
[1] = molecular target: Melanocortin receptor 3 (Mus musculus, UniProt P33033); experiment: Effective concentration for mouse Melanocortin-3 receptor
Procedure, shortened: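 HEK-293 cells stably expressing the mouse receptor (G418 selection), transiently transfected with a CRE/β-galactosidase reporter. Forskolin (10^-4 M) served as the control. After lysis, ONPG was added at 37° and OD405 was read. Signals were normalized to protein content and forskolin; EC50 came from a nonlinear least-squares fit, duplicate or more independent experiments in quadruplicate.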

[2] = species on record: Mus musculus; experiment: Relative effective concentration for Melanocortin-3 and Melanocortin-4 receptors

Chain of Melanocortin receptor 3 (P33033 whole entry): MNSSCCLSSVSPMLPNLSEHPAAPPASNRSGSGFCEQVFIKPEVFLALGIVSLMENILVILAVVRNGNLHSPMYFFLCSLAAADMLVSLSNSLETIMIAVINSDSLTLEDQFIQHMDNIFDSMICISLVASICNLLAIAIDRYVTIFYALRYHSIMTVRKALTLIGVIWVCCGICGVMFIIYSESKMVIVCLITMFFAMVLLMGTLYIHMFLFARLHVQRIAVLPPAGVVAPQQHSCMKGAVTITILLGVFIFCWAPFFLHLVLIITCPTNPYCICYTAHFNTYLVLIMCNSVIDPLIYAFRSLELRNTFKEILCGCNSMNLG

## C[C@@H]1NC(=O)[C@H](CC(N)=O)NC(=O)[C@H](Cc2c[nH]c3ccccc23)NC(=O)[C@H](CCCN=C(N)N)NC(=O)[C@@H](Cc2ccc(-c3ccccc3)cc2)NC(=O)[C@H](Cc2c[nH]cn2)NC(=O)[C@@H](NC(=O)[C@@H](N)Cc2ccc(O)cc2)CC(=O)N([C@@H](Cc2ccc(O)cc2)C(N)=O)[C@@](C)(C(=O)O)NC(=O)[C@H](Cc2ccccc2)NC1=O
[1]
  EC50: 33 nM
[2]
  Selectivity ratio: 58

## C[C@@H]1NC(=O)[C@H](CC(N)=O)NC(=O)[C@@H]2Cc3ccccc3CN2C(=O)[C@H](CCCN=C(N)N)NC(=O)[C@@H](Cc2ccccc2)NC(=O)[C@H](Cc2c[nH]cn2)NC(=O)[C@@H](NC(=O)[C@@H](N)Cc2ccc(O)cc2)CC(=O)N([C@@H](Cc2ccc(O)cc2)C(N)=O)[C@@](C)(C(=O)O)NC(=O)[C@H](Cc2ccccc2)NC1=O
[1]
  EC50: 3400 nM
[2]
  Selectivity ratio: 13

## C[C@@H]1NC(=O)[C@H](CC(N)=O)NC(=O)[C@H](Cc2ccc(-c3ccccc3)cc2)NC(=O)[C@H](CCCN=C(N)N)NC(=O)[C@@H](Cc2ccccc2)NC(=O)[C@H](Cc2c[nH]cn2)NC(=O)[C@@H](NC(=O)[C@@H](N)Cc2ccc(O)cc2)CC(=O)N([C@@H](Cc2ccc(O)cc2)C(N)=O)[C@@](C)(C(=O)O)NC(=O)[C@H](Cc2ccccc2)NC1=O
[1]
  EC50: 450 nM
[2]
  Selectivity ratio: 11

## C[C@@H]1NC(=O)[C@H](CC(N)=O)NC(=O)[C@H](Cc2c[nH]c3ccccc23)NC(=O)[C@H](CCCN=C(N)N)NC(=O)[C@@H](Cc2ccccc2)NC(=O)[C@H](C)NC(=O)[C@@H](NC(=O)[C@@H](N)Cc2ccc(O)cc2)CC(=O)N([C@@H](Cc2ccc(O)cc2)C(N)=O)[C@@](C)(C(=O)O)NC(=O)[C@H](Cc2ccccc2)NC1=O
[1]
  EC50: 29 nM
[2]
  Selectivity ratio: 80

## C[C@@H]1NC(=O)[C@H](CC(N)=O)NC(=O)[C@H](Cc2c[nH]c3ccccc23)NC(=O)[C@H](CCCCN)NC(=O)[C@@H](Cc2ccccc2)NC(=O)[C@H](Cc2c[nH]cn2)NC(=O)[C@@H](NC(=O)[C@@H](N)Cc2ccc(O)cc2)CC(=O)N([C@@H](Cc2ccc(O)cc2)C(N)=O)[C@@](C)(C(=O)O)NC(=O)[C@H](Cc2ccccc2)NC1=O
[1]
  EC50: 30800 nM

## C[C@@H]1NC(=O)[C@H](CC(N)=O)NC(=O)[C@H](Cc2c[nH]c3ccccc23)NC(=O)[C@H](CCCN=C(N)N)NC(=O)[C@@H](Cc2cccc3ccccc23)NC(=O)[C@H](Cc2c[nH]cn2)NC(=O)[C@@H](NC(=O)[C@@H](N)Cc2ccc(O)cc2)CC(=O)N([C@@H](Cc2ccc(O)cc2)C(N)=O)[C@@](C)(C(=O)O)NC(=O)[C@H](Cc2ccccc2)NC1=O
[1]
  EC50: 320 nM
[2]
  Selectivity ratio: 560

## C[C@@H]1NC(=O)[C@H](CC(N)=O)NC(=O)[C@H](Cc2c[nH]c3ccccc23)NC(=O)[C@@H]2CCCN2C(=O)[C@@H](Cc2ccccc2)NC(=O)[C@H](Cc2c[nH]cn2)NC(=O)[C@@H](NC(=O)[C@@H](N)Cc2ccc(O)cc2)CC(=O)N([C@@H](Cc2ccc(O)cc2)C(N)=O)[C@@](C)(C(=O)O)NC(=O)[C@H](Cc2ccccc2)NC1=O
[1]
  EC50: 17300 nM

## C[C@@H]1NC(=O)[C@H](CC(N)=O)NC(=O)[C@H](Cc2c[nH]c3ccccc23)NC(=O)[C@H](CCCN=C(N)N)NC(=O)[C@@H]2CCCN2C(=O)[C@H](Cc2c[nH]cn2)NC(=O)[C@@H](NC(=O)[C@@H](N)Cc2ccc(O)cc2)CC(=O)N([C@@H](Cc2ccc(O)cc2)C(N)=O)[C@@](C)(C(=O)O)NC(=O)[C@H](Cc2ccccc2)NC1=O
[1]
  EC50: 13200 nM

## C[C@@H]1NC(=O)[C@H](CC(N)=O)NC(=O)[C@@H]2CCCN2C(=O)[C@H](CCCN=C(N)N)NC(=O)[C@@H](Cc2ccccc2)NC(=O)[C@H](Cc2c[nH]cn2)NC(=O)[C@@H](NC(=O)[C@@H](N)Cc2ccc(O)cc2)CC(=O)N([C@@H](Cc2ccc(O)cc2)C(N)=O)[C@@](C)(C(=O)O)NC(=O)[C@H](Cc2ccccc2)NC1=O
[1]
  EC50: 39200 nM

## C[C@@H]1NC(=O)[C@H](CC(N)=O)NC(=O)[C@H](Cc2c[nH]c3ccccc23)NC(=O)[C@H](CCCN=C(N)N)NC(=O)[C@@H](Cc2ccccc2)NC(=O)[C@H](Cc2c[nH]cn2)NC(=O)[C@@H](NC(=O)[C@@H](N)Cc2ccc(O)cc2)CC(=O)N([C@@H](Cc2ccc(O)cc2)C(N)=O)[C@@](C)(C(=O)O)NC(=O)[C@H](Cc2ccccc2)NC1=O
[1]
  EC50: 0.97 nM
